The list is not random: actives were taken first. Their share in the collection is about 4.6%.
ALR H2O2 inh: blocks human ALR sulfhydryl oxidase activity | P55789 | purified ALR, DTT oxidation, H2O2 HRP-luminol luminescence | inhibition, % (test concentration not listed) | 290,000 compounds, 3.8% hits | AID 485317;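 active = mean replicate inhibition above about 79%, with every replicate also reaching it, limit read from the data; inconclusive = only one of the two criteria met; inactive = mean below limit and not every replicate reaching it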
Target sequence (P55789 whole entry, looked up): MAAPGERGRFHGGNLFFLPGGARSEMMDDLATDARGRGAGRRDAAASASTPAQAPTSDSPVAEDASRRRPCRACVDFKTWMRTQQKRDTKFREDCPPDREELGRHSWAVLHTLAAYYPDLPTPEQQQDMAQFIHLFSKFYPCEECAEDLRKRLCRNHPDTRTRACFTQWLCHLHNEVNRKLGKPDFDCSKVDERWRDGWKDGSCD
NALP1 yeast inh: blocks the NALP1 inflammasome reconstituted in yeast; S. cerevisiae NALP1/ASC/caspase-1 growth, X-gal OD620, 72 h; 280,000 compounds, 0.61% hits; inhibition, % at 10 µM; in the data active = inhibition mostly above about 24%, no sharp cut-off; inactive = mostly below about 32%
PolyA inhibitor: yeast polyadenylation inhibition; activity score, % at 12 µM; 300,000 compounds, 0.02% hits; S. cerevisiae SKY197-pL101 polyadenylation reporter, beta-gal luminescence; efflux-impaired pdr1/pdr3 knockout yeast; score 100 = 6 SD above DMSO;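 active = lowest replicate activity score at least 50, where 100 means six control SD above control mean; inconclusive = lowest score under 50 but half or more replicates reach 50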;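 also: yeast exposed to compound for 9 h at 30 °C; higher score means more reporter readthrough which indicates perturbed polyadenylation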
DSG3 Ab inh: human desmoglein-3 autoantibody binding inhibition. P32926. DSG3-coupled beads, scFv-anti-DSG3-GFP binding, flow cytometry; active compounds read low. binding (percent of control), % at 10 µM. 310,000 compounds, 0.48% hits;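 active = binding more than 3 SD below its plate's average and above zero; inconclusive = below that plate limit but binding exactly zero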;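 also: hits lower antibody fragment binding to DSG3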
Arr AP2 block: human beta-arrestin and AP2 interaction inhibition. 340,000 compounds, 0.31% hits. FITC-arrestin peptide / GST-AP2 beads, flow cytometry; AP2 beta2 appendage carries R879A mutation. inhibition, % at 10 µM. AID 504490;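 active = inhibition above a set limit, near 3 SD of compounds lacking own fluorescence, cut at about 54% in these data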
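system = GST-tagged AP2 beta2-adaptin appendage (R879A) on 4 µm glutathione beads | reagent = FITC-labelled arrestin peptide probe, 50 nM final | schedule = compound with beads 12 min RT, then probe 1 h RT | signal = HyperCyt-sampled flow cytometry, FL1 channel, ex 488/em 535 nm | read-out = percent response from loss of bead-bound FITC fluorescence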
NLRP3 yeast inh: NALP3 inhibition in yeast | Yeast reconstituted NLRP3/ASC/caspase-1, beta-gal luminescence, 24 h | inhibition, % at 10 µM | 330,000 compounds, 0.39% hits;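 active = inhibition of 50% or more; inactive = inhibition below 50%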
Of the large screens only hits and unclear results are named; the others gave an inactive call.

O=C(Nc1nc(-c2ccccc2)ns1)c1cccs1	ALR H2O2 inh 87.8
Cc1oc(-c2ccc(Cl)cc2)nc1CS(=O)CC(=O)NC1CCCCC1 (configuration not stated)	ALR H2O2 inh 97
CCCn1c(C)nc2c(c1=O)c1nc3ccccc3nc1n2-c1ccccc1	DSG3 Ab inh 87.6 (no result: ALR H2O2 inh, NALP1 yeast inh, PolyA inhibitor, NLRP3 yeast inh)
CC(=O)N1CCN=C1SCc1ccc(C)cc1	ALR H2O2 inh 95
CCN(Cc1ccccc1)c1ccccc1	none (no result: ALR H2O2 inh, NALP1 yeast inh, PolyA inhibitor, NLRP3 yeast inh)
O=C(c1ccc([N+](=O)[O-])s1)N1CCN(c2ccc(C(F)(F)F)cn2)CC1	none
Cc1nc(Nc2ccccc2)sc1C	ALR H2O2 inh 99
CC(=O)Nc1cccc(NS(=O)(=O)c2ccc3c(c2)CCC(=O)N3)c1	none (no result: ALR H2O2 inh, NALP1 yeast inh, PolyA inhibitor, Arr AP2 block, NLRP3 yeast inh)
CCc1nnc(NC(=O)c2cccc(S(=O)(=O)N(C)c3ccccc3)c2)s1	none (no result: DSG3 Ab inh)
Cc1ccc(CN2CCC(C(=O)c3ccc(F)cc3)CC2)cc1	none (no result: ALR H2O2 inh, NALP1 yeast inh, PolyA inhibitor, Arr AP2 block, NLRP3 yeast inh)
C#CCn1c2ccccc2c2nc3ccccc3nc21	DSG3 Ab inh 82
O=C(O)c1ccc(NC(=S)NC(=O)c2ccc(-c3ccc(Br)cc3)o2)cc1	ALR H2O2 inh 93 (no result: DSG3 Ab inh, NLRP3 yeast inh)
Cc1cc(-c2csc3nc[nH]c(=S)c23)cc(C)c1C	ALR H2O2 inh 97.3 (no result: DSG3 Ab inh)
COc1cc(/C=N/NC(=O)C(N)=O)cc(OC)c1O	ALR H2O2 inh 99
CCN(CC(=O)Nc1ccc(NC(C)=O)cc1)C(=O)CCN1C(=O)C2CC=CCC2C1=O (configuration not stated)	none (no result: ALR H2O2 inh, NALP1 yeast inh, PolyA inhibitor)
COc1ccc(N2C(=O)CC(Nc3ccc(N4CCOCC4)cc3)C2=O)c(OC)c1 (configuration not stated)	ALR H2O2 inh 98.4
O=C(c1ccc([N+](=O)[O-])cc1)N1CCN(c2cccc3[nH]ccc23)CC1	ALR H2O2 inh 99
CC(C)c1ccc(N(CC(=O)NC2CCCCC2)C(=O)CCC(=O)Nc2ccccn2)cc1	DSG3 Ab inh 62
Cn1c(SCC(=O)Nc2ccc3[nH]c(=O)[nH]c3c2)nnc1-c1ccccc1	none
CCC(CC)CN1CCC(CN2C(=S)NC[C@@H]2CC(C)C)CC1	none (no result: ALR H2O2 inh, NALP1 yeast inh, PolyA inhibitor, NLRP3 yeast inh)
O=C(Cn1nnc(-c2ccccc2)n1)OCc1ccccc1	none
Cc1cc(Cl)c2oc(C(=O)N(C)Cc3cc(C)[nH]n3)c(C)c2c1	none
C/C(=N\Nc1nc2ccccc2[nH]1)c1ccc2c(c1)OCO2	ALR H2O2 inh 100
Nc1cc(=O)[nH]c(SCc2csc(-c3ccccc3)n2)n1	ALR H2O2 inh 99
CCOC(=O)C1=CN(Cc2cccc(-c3cccnc3)c2)S(=O)(=O)N(CC)C1C (configuration not stated)	none (no result: ALR H2O2 inh, NALP1 yeast inh, PolyA inhibitor, NLRP3 yeast inh)
CCOC(=O)C1=C(COC(=O)Cc2ccccc2[N+](=O)[O-])NC(=O)NC1C (configuration not stated)	none (no result: ALR H2O2 inh, NALP1 yeast inh, PolyA inhibitor, Arr AP2 block, NLRP3 yeast inh)
COC(=O)NCC(c1ccco1)N1CCN(c2ccccc2)CC1 (configuration not stated)	ALR H2O2 inh 96
CCCCN1C[C@H](c2ccccc2)[C@@H](CC(=O)NC)C1=O	none (no result: ALR H2O2 inh, NALP1 yeast inh, PolyA inhibitor, Arr AP2 block, NLRP3 yeast inh)
CN1CCN(C(=O)/C=C\c2ccc(Cl)cc2)CC1	none
COc1ccc(C(=O)Nc2ccc(S(=O)(=O)N3CCN(C)CC3)cc2)cc1[N+](=O)[O-]	none
CC1CCCC(C)N1C(=O)COC(=O)CNS(=O)(=O)c1ccc2ccccc2c1 (configuration not stated)	none (no result: ALR H2O2 inh, NALP1 yeast inh, PolyA inhibitor, Arr AP2 block, NLRP3 yeast inh)
c1ccc2c(c1)ncn2CCOCCOCCn1cnc2ccccc21	none
COCC(=O)N1CCC(Oc2ccc(C(=O)N(C)CCCC3CCCC3)cc2)CC1	PolyA inhibitor inconclusive
CCC(c1nnc(SCC(=O)Nc2ccc(C(=O)Nc3ccccc3OC)cc2)o1)N(C)C (configuration not stated)	ALR H2O2 inh 99
O=C(C[C@H]1C/C=C\C[C@H](NC(=O)OCC2c3ccccc3-c3ccccc32)C(=O)OC[C@@H]2CCCN2C1=O)NCCO	none (no result: NALP1 yeast inh, PolyA inhibitor)
FC(F)(F)c1cnc(NNC(=S)Nc2ccc(Cl)cc2)c(Cl)c1	ALR H2O2 inh 98
CCNC(COC(=O)c1ccc([N+](=O)[O-])cc1)C1CCCCC1 (configuration not stated)	none (no result: ALR H2O2 inh, NALP1 yeast inh, PolyA inhibitor, NLRP3 yeast inh)
Nc1c(Cl)ncnc1N/N=C/c1cccc(O)c1	ALR H2O2 inh 97 (no result: NALP1 yeast inh)
CSc1ccc(/C=C/C(=O)c2c(O)cc(C)oc2=O)cc1	ALR H2O2 inh 98
CC(C)CN(C(=O)CCCOc1ccc(Cl)cc1Cl)c1c(N)n(Cc2ccccc2)c(=O)[nH]c1=O	none (no result: NALP1 yeast inh)
COc1ccc(C(=O)Nc2ccccc2C(=O)N/N=C/c2ccco2)cc1	none
CCCCNC(=O)CS(=O)Cc1nc(-c2cccc(C)c2)oc1C (configuration not stated)	ALR H2O2 inh 99
c1ccc2c3c([nH]c2c1)C(C1CCCCC1)N(Cc1ncc[nH]1)CC3 (configuration not stated)	ALR H2O2 inh 98.1
